Source: PubChem BioAssay (several laboratories)
Only some compounds are listed: those with a hit (about 4.8% of all), similar ones and a draw of the others.
Efflux pump inh = antifungal efflux pump inhibition, Nile Red retention; S. cerevisiae Candida pump triplex; inhibition, % at 10 µM; 330,000 compounds, 0.44% hits; AID 485275;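 active means plate passing quality check with inhibition over a set limit, or well fluorescence over plate mean plus 4 SD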;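 further: Nile Red retained in pooled yeast measured as flow cytometry median fluorescence; 0% = buffer negative control and 100% = Enniatin B positive control; higher means more Nile Red kept so more efflux inhibition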
SUMO Mot1 rescue = blocks SUMOylation pathway, rescuing yeast Mot1-301 growth | S. cerevisiae Mot1-301 growth rescue, ATP luminescence, 38.5C; percent above DMSO median, 100 means doubled | 320,000 compounds, 1% hits | growth rescue, % at 18.8 µM;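 active means every valid replicate shows activation above 250% relative to neutral control wells; inactive means the rest, any valid replicate at or below 250%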;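 further: OY570 slx delta 5 strain wells were the positive control but not used for scaling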
Beta apoptosis = beta cell apoptosis inhibition | INS-1E cytokine-induced death, ATP luminescence, 48 h; percent of positive-control rescue, neutral wells zero | protection from apoptosis, % (concentration not given with the values) | 300,000 compounds, 0.8% hits | AID 435005;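 active means Every replicate reaches about 75%, or at least half do and their mean reaches it too, limit read from the data; inconclusive means At least half of replicates reach the limit but their mean does not; inactive means Under half of replicates reach the limit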;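 further: 0% = cytokine-treated negative control wells and 100% = positive control rescue; higher means more ATP so stronger rescue from cytokine killing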
WT yeast gro inh = growth inhibition of WT yeast, mitochondrial fusion screen; mitochondrial fusion phenotypic screen, WT strain; inhibition, % at 10 µM; 190,000 compounds, 2.1% hits; AID 1362; in the data active means inhibition above about 58%; tested in S. cerevisiae
CSC inhib = cancer stem cell inhibition; cancer stem cell-like cells viability, luminescence; inhibition, % at 7.5 µM; 300,000 compounds, 1.1% hits; in the data active means inhibition above about 75%; inconclusive means no clear call, values can overlap the other calls; tested in HMLE shEcad cells
T cruzi inh = T. cruzi replication inhibition; T. cruzi beta-gal in NIH3T3, luminescence, 90 h; inhibition, % (concentration not given with the values); 300,000 compounds, 1.4% hits; AID 1885;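 active means mean inhibition across valid replicates above about 55%, limit read from the data; inconclusive means mean below that limit but half or more replicates reach it; inactive means mean below it, under half of replicates reach it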;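 further: signal also drops with host cell toxicity which is not excluded here; 0% = plate median of DMSO wells and 100% = zero luminescence signal; higher percent means less beta-gal luminescence so fewer parasites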
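Read-out: Parasite load inhibition, % | Test system: Mouse NIH/3T3 fibroblasts infected with β-gal-expressing T. cruzi Tulahuen C4 | Amount: 5,000 cells/well | Medium: DMEM, 2% fetal bovine serum | Signal: GalScreen β-gal luminescence, detergent lysis, 60 min | Timing: 3 h attach, ≥90 h co-culture | Also added: Tulahuen C4 trypomastigotes, 5000/well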
The depositor's hits bear a star; i = inactive; ? = inconclusive; / = no result given.

SMILES	Efflux pump inh	SUMO Mot1 rescue	Beta apoptosis	WT yeast gro inh	CSC inhib	T cruzi inh
O=C(Nc1nc(-c2ccc(S(=O)(=O)N3CCOCC3)cc2)cs1)c1ccccc1	0	-5	6	4	28	-3
Cc1cc(C)c(OCCCCN2CCC(C)CC2)c(Br)c1	0	164	10	39	82*	30
O=C(Nc1ccc(N2CCN(C(=O)c3ccc(Cl)cc3)CC2)cc1)c1cccnc1	0	2	104*	23	0	-11
C=CCn1c(=S)[nH]c2scc(-c3ccc(C)o3)c2c1=O	0	-39	-1	65*	-17	5
COc1ccc(NC(=O)COC(=O)c2c3c(nc4ccccc24)CCCC3)cc1Cl	0	336	-9	63*	51	12
CCOc1ccc(NC(=O)c2c(NC(=O)CNCCN3CCOCC3)sc3c2CCC3)cc1	0	-3	/	/	0	61*
O=C(NCc1ccc2c(c1)OCO2)C1CCC(=O)N1C1CCCC1 (stereo unspecified)	0	-3	-2	0	-5	-4
CCc1cc(C(=O)N/N=C/c2ccc(O)cc2O)c2ccccc2n1	0	9	93*	/	94*	33
C=CCn1c(=O)c(C(=O)NCc2ccc3c(c2)OCO3)c(O)c2cc(OC)c(OC)cc21	0	128	/	/	/	-4
CC1CCCC(N2CCN(S(=O)(=O)c3ccccc3)CC2)C1 (stereo unspecified)	0	-29	-4	/	12	-14
CC(C)CN(C(=O)c1nn(C)c(=O)c2ccccc12)c1nc2ccccc2s1	0	-1	-2	67*	-4	-4
Cc1ccc(-c2nn(-c3ccccc3)cc2NC(=O)CCl)cc1	0	7	-2	-10	28	-28
O=C(NS(=O)(=O)Oc1ccccc1F)OC[C@@H]1CCCN2CCCCC12 (stereo partly specified)	0	-4	-5	/	/	1
CN(C)C1=NC[C@H](Cc2ccccc2)N1CCCC1CCCCC1	0	-14	87*	/	27	/
Cc1[nH]n(C(N)=S)c(=O)c1N=Nc1ccc2ccccc2c1	/	/	/	66*	/	-30
Fc1ccc(CNc2nc(-c3cccnc3)nc3ccccc23)cc1	0	-2	15	/	0	56*
C/C(CC(=O)Nc1cccc(C(F)(F)F)c1)=N/NC(=O)C(=O)NCCO	0	-26	2	/	-12	-4
